Calls of active or inactive are those of the source. The calls are words filed in the database; no cut-off is given here.
Columns and labels:
MDA-MB-231 [1] = assay: Induction of ROS generation in human MDA-MB-231 cells at 2.5 to 40 uM incubated for 24 hrs by bioluminescence assay; type: functional, cell-based; details: dose 2.5-40 µM
Method in brief: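 MDA-MB-231 cells stably carrying the lentiviral OxiLuc oxidative-stress reporter, sorted by FACS for mStrawberry. Plated at 5x10³ cells/well the day before, then given escalating doses for 24 h. Bioluminescence imaged on an IVIS Spectrum, and per-well photon flux quantified as photons/s/sr/cm².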

MDA-MB-231 [2] = assay: Effect on metabolism in human MDA-MB-231 cells assessed as reduction in intracellular aspartate level at 5 uM incubated for 16 hrs by LC-MS based metabolomics analysis; type: functional, cell-based
Method in brief: (§1)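 MDA-MB-231 cells in RPMI-1640 plus 10% FBS, treated 16 h with DMSO vehicle or compound at 5 μM. Untargeted metabolic profiling followed, with normalized metabolite levels compared between treated and vehicle groups.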

MDA-MB-231 [3] = assay: Antiproliferative activity against human MDA-MB-231 cells; type: functional, cell-based
Method in brief: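 MDA-MB-231 cells grown in RPMI-1640 with 10% FBS at 37°C, 5% CO2. Seeded at 2000 cells/well, then exposed to graded compound concentrations, medium renewed every 2–3 days. On day 5, viability read by CyQUANT fluorescence (cellular DNA content).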

[4] = Cytotoxicity against vincristine-resistant human VJ-300 cells; type: functional, cell-based
[5] = Cytotoxicity against human MCF-10A cells; type: toxicity, cell-based
MCF7 = assay: Cytotoxicity against human MCF7 cells; type: functional, cell-based
T47D = assay: Cytotoxicity against human T47D cells; type: functional, cell-based
[6] = Effect on metabolism in human MDA-MB-231 cells assessed as reduction in argininosuccinic-acid level at 5 uM incubated for 16 hrs by LC-MS based metabolomics analysis; type: functional; set-up: scale not given: the % may be the effect or the level left; method in brief: as §1
[7] = Effect on metabolism in human MDA-MB-231 cells assessed as reduction in N-acetylaspartate level at 5 uM incubated for 16 hrs by LC-MS based metabolomics analysis; type: functional; set-up: scale not given: the % may be the effect or the level left; method in brief: as §1
MDA-MB-231 [8] = assay: Effect on metabolism in human MDA-MB-231 cells assessed as change in intracellular metabolite abundances at 5 uM incubated for 16 hrs by LC-MS based metabolomics analysis; type: functional, cell-based; method in brief: as §1
[9] = Inhibition of pyrimidine biosynthesis in human MDA-MB-231 cells assessed as fold increase in cytidine levels at 5 uM incubated for 16 hrs by LC-MS based metabolomics analysis; type: functional; method in brief: as §1
[10] = Effect on metabolism in human MDA-MB-231 cells assessed as reduction in carbamoyl aspartate level at 5 uM incubated for 16 hrs by LC-MS based metabolomics analysis; type: functional; set-up: scale not given: the % may be the effect or the level left; method in brief: as §1

In the case of CC[C@]12C=CCN3CC[C@]4(C(=C(C(=O)OC)C1)Nc1cc(OC)c(OS(=O)(=O)F)cc14)[C@@H]32, the Activity (MDA-MB-231 [1]) is reported as “inactive”, the Activity (MDA-MB-231 [2]) is reported as “inactive” and the IC50 (MDA-MB-231 [3]) is reported as 3720 nM.

In the case of CC[C@]12C=CCN3CC[C@@]4(C5=CC(=O)C(OC)=CC5=NC4=C(C(=O)OC)C1)[C@@H]32, the Activity (MDA-MB-231 [1]) is reported as “inactive” and the IC50 (MDA-MB-231 [3]) is reported as 1960 nM.

For CC[C@]12C=CCN3CC[C@]4(C(=C(C(=O)OC)C1)Nc1ccc(OS(=O)(=O)F)cc14)[C@@H]32, the Activity (MDA-MB-231 [1]) was “inactive” and the IC50 (MDA-MB-231 [3]) was 6170 nM.

For CC[C@]12C=CCN3CC[C@]4(C(=C(C(=O)OC)C1)Nc1cc(OC)c(OC(C)=O)cc14)[C@@H]32 [JERANTININE A ACETATE], the IC50 [4] was 830 nM, the IC50 [5] was 18800 nM and the IC50 (MDA-MB-231 [3]) was 2600 nM.

In the case of CC[C@]12C=CCN3CC[C@]4(C(=C(C(=O)OC)C1)Nc1cc(OC)c(O)cc14)[C@@H]32 [JERANTININE A], the IC50 (MCF7) is reported as 720 nM, the IC50 [5] is reported as 960 nM and the Activity (MDA-MB-231 [1]) is reported as “Active”. It also gave an IC50 (T47D) of 720 nM, an Activity [6] of 90% and an Activity [7] of 90%. For the same molecule, the Activity (MDA-MB-231 [8]) was “Active”, the “fold change (FC)” value [9] was 10 and the Activity (MDA-MB-231 [2]) was “Active”. The Activity [10] was 90% and the IC50 (MDA-MB-231 [3]) was 1920 nM.

For CC[C@]12C=CCN3CC[C@]4(C(=C(C(=O)OC)C1)Nc1ccc(O)cc14)[C@@H]32 [MELODININE P], the Activity (MDA-MB-231 [1]) was “Active” and the IC50 (MDA-MB-231 [3]) was 1060 nM.

With CC[C@]12C=CCN3CC[C@]4(C(=C(C(=O)OC)C1)Nc1ccccc14)[C@@H]32 [TABERSONINE] the Activity (MDA-MB-231 [1]) was “inactive” and the IC50 (MDA-MB-231 [3]) was 5590 nM.
